According to ChEMBL document CHEMBL3808369, “Identification of Cyproheptadine as an Inhibitor of SET Domain Containing Lysine Methyltransferase 7/9 (Set7/9) That Regulates Estrogen-Dependent Transcription” (J Med Chem, 2016):
Calls of active or inactive are those of the source. The rule behind the calls is not given here.

How the values were obtained:
[1] = target: T1, Histone-lysine N-methyltransferase SETD7 (Homo sapiens, UniProt Q8WTS6); test: Inhibition of recombinant Set7/9 (unknown origin) expressed in Escherichia coli BL21 (DE3) using biotinylated histone H3-derived peptide/SAM as substrate by alphaLISA
T1 sequence (Q8WTS6 whole entry): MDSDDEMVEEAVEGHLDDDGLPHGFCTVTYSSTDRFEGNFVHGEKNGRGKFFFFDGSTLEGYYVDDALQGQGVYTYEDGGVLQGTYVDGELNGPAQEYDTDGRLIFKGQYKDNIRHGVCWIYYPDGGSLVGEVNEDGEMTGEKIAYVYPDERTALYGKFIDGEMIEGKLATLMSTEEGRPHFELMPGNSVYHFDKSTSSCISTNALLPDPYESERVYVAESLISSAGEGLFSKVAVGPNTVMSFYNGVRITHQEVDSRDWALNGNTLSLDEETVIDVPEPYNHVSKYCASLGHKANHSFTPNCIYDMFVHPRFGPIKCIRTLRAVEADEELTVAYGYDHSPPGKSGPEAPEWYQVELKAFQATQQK

[2] = target: T2, Histone-lysine N-methyltransferase SETD7 (Homo sapiens) (UniProt Q8WTS6); test: Inhibition of Set7/9 in human MCF7 cells assessed as suppression of beta-estradiol-induced pS2 mRNA expression at 3 to 10 uM preincubated for 18 hrs followed by beta-estradiol addition measured after 24 hrs by RT-PCR analysis; type: cell-based; conditions: in the assay text read “preincubated for 24 hrs” for “preincubated for 18 hrs”
T2 sequence (whole entry): T1 sequence (Q8WTS6 whole entry)
In short: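 MCF7 cells in estrogen-free medium were treated with compound for 24 h, then with 10 nM β-estradiol plus compound for a further 24 h. pS2 and GAPDH mRNA levels were measured by semiquantitative RT-PCR.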

[3] = target: T2, Histone-lysine N-methyltransferase SETD7 (Homo sapiens); test: Inhibition of Set7/9 in human MCF7 cells assessed as suppression of beta-estradiol-induced ERE promoter activation at 3 to 10 uM preincubated for 18 hrs followed by beta-estradiol addition measured after 24 hrs by luciferase reporter gene assay; type: cell-based
In short: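 MCF7 cells were switched to estrogen-free medium (phenol red-free RPMI, 10% charcoal-stripped FBS) for 3 days, then transfected with pGL4-3×ERE-TA2 and hRuc-TK. After 6 h, compound was added. After 18 h more, cells received ± 10 nM β-estradiol for 24 h. Dual-luciferase readout: firefly normalized to Renilla, given as fold over unstimulated cells. Four independent assays, SD.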

MCF7 = test: Effect on ERalpha expression in human MCF7 cells at 10 to 100 uM after 48 hrs by immunoblotting analysis; type: functional, cell-based
In short: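 MCF7 cells were treated with various concentrations for 48 h. Lysates were made in RIPA buffer with protease inhibitors, separated by SDS-PAGE, transferred to PVDF and immunoblotted for ERα with a rabbit polyclonal antibody. Detection was by chemiluminescence.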

[4] = target: T2, Histone-lysine N-methyltransferase SETD7 (Homo sapiens); test: Inhibition of Set7/9 (unknown origin) expressed in Escherichia coli BL21 (DE3) by fluorogenic assay

IC50 [1]	inhibition [2]	inhibition [3]	inhibition [4]	SMILES	Activity (MCF7)
> 100 µM				CC(=O)N1CCC(=C2c3ccccc3C=Cc3ccccc32)CC1	
	Active	Active		CC/C(=C(\c1ccccc1)c1ccc(OCCN(C)C)cc1)c1ccccc1	
			inactive	Cc1ccc(/C(=C\CN2CCCC2)c2ccccn2)cc1	inactive
			inactive	O=C(c1ccc(F)cc1)C1CCN(CCn2c(=O)[nH]c3ccccc3c2=O)CC1	inactive
